According to ChEMBL document CHEMBL4382285, “Discovery of Novel Retigabine Derivatives as Potent KCNQ4 and KCNQ5 Channel Agonists with Improved Specificity” (ACS Med Chem Lett, 2019):
Active and inactive are the calls of the source. No cut-off for these calls is given here.

Assays:
Format in all cases: cell-based
[1] = target: T1, Potassium voltage-gated channel subfamily KQT member 5 (Homo sapiens, UniProt Q9NR82); assay: Activity at human KCNQ5 expressed in CHOK1 cells assessed as ratio of amplitude of outward current in presence of test compound to amplitude of outward current in absence of test compound at 10 uM at -10 mV by whole cell patch clamp assay
T1 sequence (Q9NR82 whole entry): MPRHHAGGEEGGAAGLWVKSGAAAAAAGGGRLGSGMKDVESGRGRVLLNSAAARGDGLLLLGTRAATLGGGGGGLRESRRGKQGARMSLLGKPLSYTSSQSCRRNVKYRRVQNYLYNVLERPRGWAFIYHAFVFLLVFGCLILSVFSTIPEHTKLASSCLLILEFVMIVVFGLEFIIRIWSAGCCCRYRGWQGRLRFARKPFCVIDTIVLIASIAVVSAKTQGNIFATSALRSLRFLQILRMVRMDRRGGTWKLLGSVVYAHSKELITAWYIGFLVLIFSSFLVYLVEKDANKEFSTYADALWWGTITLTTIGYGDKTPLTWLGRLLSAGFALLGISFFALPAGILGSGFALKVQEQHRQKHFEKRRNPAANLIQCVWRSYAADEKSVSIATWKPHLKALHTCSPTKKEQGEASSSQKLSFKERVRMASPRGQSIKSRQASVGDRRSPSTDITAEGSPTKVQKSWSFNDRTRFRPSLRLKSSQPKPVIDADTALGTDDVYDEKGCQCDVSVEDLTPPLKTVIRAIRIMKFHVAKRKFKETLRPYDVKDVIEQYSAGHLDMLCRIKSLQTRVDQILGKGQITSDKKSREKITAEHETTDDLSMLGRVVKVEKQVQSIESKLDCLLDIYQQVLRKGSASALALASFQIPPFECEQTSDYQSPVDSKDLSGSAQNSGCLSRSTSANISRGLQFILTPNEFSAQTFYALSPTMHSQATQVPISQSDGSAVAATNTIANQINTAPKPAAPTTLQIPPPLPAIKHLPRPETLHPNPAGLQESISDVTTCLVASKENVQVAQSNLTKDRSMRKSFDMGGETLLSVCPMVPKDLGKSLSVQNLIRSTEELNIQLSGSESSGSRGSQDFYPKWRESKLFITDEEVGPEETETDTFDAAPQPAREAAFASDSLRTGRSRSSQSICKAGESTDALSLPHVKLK
Method in brief: (§1)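 CHO-K1 cells expressing the channel, whole-cell voltage clamp, compound at 10 μM. Read-out is the outward current ratio I/I0 with and without compound, taken at −10 mV. I/I0 > 1 counts as activation and < 1 as inhibition. More than four cells per compound.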

[2] = target: Potassium voltage-gated channel subfamily KQT member 2 (Rattus norvegicus, UniProt O88943); assay: Activation of rat homomeric KCNQ2 expressed in CHOK1 cells increase in current amplitude at 30 uM at -10 mV by whole cell patch clamp assay relative to control
Potassium voltage-gated channel subfamily KQT member 2, sequence (O88943 whole entry): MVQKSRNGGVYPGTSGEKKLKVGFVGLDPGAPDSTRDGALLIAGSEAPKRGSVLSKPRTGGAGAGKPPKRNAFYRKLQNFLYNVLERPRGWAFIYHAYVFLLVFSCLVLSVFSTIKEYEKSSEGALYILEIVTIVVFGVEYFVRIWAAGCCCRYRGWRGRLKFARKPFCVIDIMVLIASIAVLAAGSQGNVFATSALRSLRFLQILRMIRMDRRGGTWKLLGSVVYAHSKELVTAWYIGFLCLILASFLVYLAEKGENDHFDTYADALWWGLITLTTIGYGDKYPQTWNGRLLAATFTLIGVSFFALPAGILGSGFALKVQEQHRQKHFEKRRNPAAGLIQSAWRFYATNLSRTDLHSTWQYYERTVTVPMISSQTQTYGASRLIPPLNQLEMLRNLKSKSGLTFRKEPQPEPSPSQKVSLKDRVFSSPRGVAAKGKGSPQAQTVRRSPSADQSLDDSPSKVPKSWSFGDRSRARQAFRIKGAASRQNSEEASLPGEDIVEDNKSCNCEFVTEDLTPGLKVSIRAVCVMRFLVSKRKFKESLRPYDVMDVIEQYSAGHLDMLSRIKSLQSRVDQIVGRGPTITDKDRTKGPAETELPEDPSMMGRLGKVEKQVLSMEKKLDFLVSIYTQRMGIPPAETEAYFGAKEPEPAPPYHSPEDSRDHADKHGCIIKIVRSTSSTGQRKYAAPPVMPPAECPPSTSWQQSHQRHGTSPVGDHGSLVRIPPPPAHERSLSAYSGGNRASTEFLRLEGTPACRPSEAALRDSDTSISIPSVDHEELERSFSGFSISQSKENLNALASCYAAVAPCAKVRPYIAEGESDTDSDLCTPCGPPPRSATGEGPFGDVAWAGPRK
Method in brief: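 CHO-K1 cells expressing homomeric KCNQ2, recorded by whole-cell voltage clamp. Holding potential −80 mV with step depolarizations; current amplitude at −10 mV compared before and after compound across 1–30 μM, reported as percent change in current.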

[3] = target: T2, Potassium voltage-gated channel subfamily KQT member 3 (Rattus norvegicus) (UniProt O88944); assay: Activity at rat KCNQ3 expressed in CHOK1 cells assessed as ratio of amplitude of outward current in presence of test compound to amplitude of outward current in absence of test compound at 10 uM at -10 mV by whole cell patch clamp assay
T2 sequence (whole entry): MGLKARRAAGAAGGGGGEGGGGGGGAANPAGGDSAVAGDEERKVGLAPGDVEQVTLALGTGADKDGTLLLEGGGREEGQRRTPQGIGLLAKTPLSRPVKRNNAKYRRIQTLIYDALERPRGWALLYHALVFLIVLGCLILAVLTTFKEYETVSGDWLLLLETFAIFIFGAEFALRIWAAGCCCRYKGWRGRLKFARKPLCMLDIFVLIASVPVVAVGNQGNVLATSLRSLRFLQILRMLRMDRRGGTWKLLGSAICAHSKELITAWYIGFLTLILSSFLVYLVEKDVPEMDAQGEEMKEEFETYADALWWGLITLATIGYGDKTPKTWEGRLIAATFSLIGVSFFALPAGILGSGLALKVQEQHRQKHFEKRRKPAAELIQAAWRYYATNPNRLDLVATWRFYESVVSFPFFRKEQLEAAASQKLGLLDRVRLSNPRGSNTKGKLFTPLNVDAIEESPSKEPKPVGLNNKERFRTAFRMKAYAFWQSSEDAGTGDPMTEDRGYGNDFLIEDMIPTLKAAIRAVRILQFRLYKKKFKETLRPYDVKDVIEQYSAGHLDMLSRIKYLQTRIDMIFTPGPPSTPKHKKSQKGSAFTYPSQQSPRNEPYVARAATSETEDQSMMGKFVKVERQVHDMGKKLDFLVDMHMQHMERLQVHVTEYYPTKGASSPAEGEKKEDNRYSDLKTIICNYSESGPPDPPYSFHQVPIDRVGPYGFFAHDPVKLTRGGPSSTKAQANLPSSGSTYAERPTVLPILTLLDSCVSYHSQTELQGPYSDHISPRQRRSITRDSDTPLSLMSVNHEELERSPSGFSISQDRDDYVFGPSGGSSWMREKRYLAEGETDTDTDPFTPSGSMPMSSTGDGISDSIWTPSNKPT
Method in brief: (§2)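 CHO-K1 cells individually transfected with a single KCNQ subtype; whole-cell voltage clamp. Held at −80 mV, stepped from −90 to +60 mV in 10 mV increments (1500 ms), then to −120 mV for 500 ms. Outward current at −10 or +60 mV measured before (I0) and after (I) 10 μM compound; I/I0 >1 counts as activation. More than four cells per compound.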

[4] = target: Potassium voltage-gated channel subfamily KQT member 2 (Rattus norvegicus) (UniProt O88943); assay: Effect on voltage-dependent activation of rat KCNQ2 expressed in CHOK1 cells assessed as negative shift in current activation curve at 10 uM by whole cell patch clamp assay
Potassium voltage-gated channel subfamily KQT member 2 (Rattus norvegicus), sequence (O88943 whole entry): as the sequence (O88943 whole entry) above

[5] = target: Potassium voltage-gated channel subfamily KQT member 2 (Rattus norvegicus) (UniProt O88943); assay: Activity at rat KCNQ2 expressed in CHOK1 cells assessed as ratio of amplitude of outward current in presence of test compound to amplitude of outward current in absence of test compound at 10 uM at +60 mV by whole cell patch clamp assay; method in brief: as §2
[6] = target: T1, Potassium voltage-gated channel subfamily KQT member 5; assay: Activity at human KCNQ5 expressed in CHOK1 cells assessed as ratio of amplitude of outward current in presence of test compound to amplitude of outward current in absence of test compound at 10 uM at +60 mV by whole cell patch clamp assay; method in brief: as §2
[7] = target: T3, Potassium voltage-gated channel subfamily KQT member 4 (Homo sapiens) (UniProt P56696); assay: (§3) Activation of human homomeric KCNQ4 expressed in CHOK1 cells at -10 mV by whole cell patch clamp assay
T3 sequence (whole entry): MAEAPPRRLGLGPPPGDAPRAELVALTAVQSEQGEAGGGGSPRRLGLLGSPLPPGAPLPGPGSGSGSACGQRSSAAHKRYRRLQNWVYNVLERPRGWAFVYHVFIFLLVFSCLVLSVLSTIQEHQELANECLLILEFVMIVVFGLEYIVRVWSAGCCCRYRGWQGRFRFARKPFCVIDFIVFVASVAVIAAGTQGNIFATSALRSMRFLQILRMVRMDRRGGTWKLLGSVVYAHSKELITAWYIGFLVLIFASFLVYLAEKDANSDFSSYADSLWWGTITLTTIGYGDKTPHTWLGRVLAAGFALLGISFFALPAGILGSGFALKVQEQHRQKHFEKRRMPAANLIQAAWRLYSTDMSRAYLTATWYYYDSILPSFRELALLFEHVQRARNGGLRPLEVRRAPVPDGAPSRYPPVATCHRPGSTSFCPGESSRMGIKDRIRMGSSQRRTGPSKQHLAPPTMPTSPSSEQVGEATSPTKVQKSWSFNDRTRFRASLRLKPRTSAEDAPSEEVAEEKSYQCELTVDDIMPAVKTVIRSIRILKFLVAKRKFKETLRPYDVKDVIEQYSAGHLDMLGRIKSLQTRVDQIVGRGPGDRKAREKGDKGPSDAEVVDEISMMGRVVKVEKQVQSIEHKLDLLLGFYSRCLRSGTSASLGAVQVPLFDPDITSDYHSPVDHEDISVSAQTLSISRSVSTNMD
Method in brief: (§4)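 Whole-cell voltage clamp of CHO-K1 cells expressing homomeric KCNQ4. Holding potential −80 mV with depolarizing steps; current read at −10 mV before and after compound at several concentrations. EC50 derived from the concentration–response relationship, with the Hill coefficient reported.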

[8] = target: T4, Potassium voltage-gated channel subfamily KQT member 4 (Homo sapiens, UniProt P56696); assay: as §3; method in brief: as §4
T4 sequence (P56696 whole entry): T3 sequence (whole entry)

[9] = target: T3, Potassium voltage-gated channel subfamily KQT member 4 (Homo sapiens); assay: Effect on voltage-dependent activation of human KCNQ4 expressed in CHOK1 cells assessed as negative shift in current activation curve at 10 uM by whole cell patch clamp assay
[10] = target: Potassium voltage-gated channel subfamily KQT member 2 (Rattus norvegicus) (UniProt O88943); assay: Activity at rat KCNQ2 expressed in CHOK1 cells assessed as ratio of amplitude of outward current in presence of test compound to amplitude of outward current in absence of test compound at 10 uM at -10 mV by whole cell patch clamp assay; method in brief: as §1

With C#CCN(Cc1ccc(F)cc1)c1ccc(NC(=O)OCC)c(NC(=O)OCC)c1 as the molecule, how does the Ratio [1] read?
The Ratio was 3.2.

And the Activity [2]?
Its Activity is 2%.

And the Ratio [3]?
The Ratio was 1.6.

What about the Activity [4] of the same molecule?
The Activity was “inactive”.

What about the Ratio [5] of the same molecule?
The Ratio was 0.8.

And the Ratio [6]?
The Ratio was 4.8.

And the Activity [7]?
Its Activity is “Dose-dependent effect”.

What about the EC50 [8] of the same molecule?
Its EC50 is 890 nM.

What about the Activity [9] of the same molecule?
The Activity was “inactive”.

What about the Ratio [10] of the same molecule?
The Ratio was 0.94.
